Screens as filed in PubChem.
Runt-CBFb FRET: inhibitors of RUNX1 Runt–CBFb binding, primary screen, biochemical, FRET, Cerulean-Runt, Venus-CBFb, uHTS. AID 1496, 2009. inhibition, % at 20 µM. Cerulean-Runt/Venus-CBFb FRET ratio 530/480, 1 h. 220,000 tested, 0.46% active;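 active = inhibition over about 50% at 20 µM in the single-dose screen, limit read from the data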
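Doses: 20 µM compound in 1% DMSO | Material: Cerulean-labeled Runt domain protein | Amount: Each fluorescent fusion protein 100 nM | Schedule: Two 1 h room-temperature incubations shielded from light | Measured by: FRET fluorescence | Evaluation: Loss of energy transfer signal | Controls: Unlabeled CBFb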
Hck-Nef inh: inhibitors of Nef-activated human Hck kinase, primary screen, biochemical, Z-Lyte FRET, 384-well, Hck-YEEI | Recombinant Hck-YEEI plus Nef, Z-Lyte FRET kinase assay | inhibition, % at 20 µM | 220,000 tested, 0.68% active;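 active = Hck-Nef kinase inhibition above about 50%, limit read from the data; inactive = inhibition below that limit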
Target sequence (P08631 whole entry, looked up): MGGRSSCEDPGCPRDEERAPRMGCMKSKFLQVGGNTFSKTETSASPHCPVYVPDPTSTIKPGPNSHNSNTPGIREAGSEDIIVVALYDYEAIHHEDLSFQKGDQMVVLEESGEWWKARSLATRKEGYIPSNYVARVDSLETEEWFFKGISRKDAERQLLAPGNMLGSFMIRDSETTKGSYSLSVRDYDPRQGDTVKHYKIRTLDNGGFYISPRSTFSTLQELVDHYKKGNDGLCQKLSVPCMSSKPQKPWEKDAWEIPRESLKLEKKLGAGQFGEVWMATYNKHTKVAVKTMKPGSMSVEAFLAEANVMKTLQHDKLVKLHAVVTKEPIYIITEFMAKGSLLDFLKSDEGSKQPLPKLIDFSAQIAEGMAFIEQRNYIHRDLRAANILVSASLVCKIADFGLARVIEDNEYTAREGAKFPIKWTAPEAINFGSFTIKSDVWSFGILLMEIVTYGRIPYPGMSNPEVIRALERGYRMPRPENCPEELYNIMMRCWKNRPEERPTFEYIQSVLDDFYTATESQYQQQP
Runt-SMMHC FRET: inhibitors of RUNX1 Runt–CBFb-SMMHC binding, primary screen, biochemical, FRET, Cerulean-Runt, Venus-CBFb-SMMHC, uHTS. Runt-related transcription factor 1 (Homo sapiens) + Core-binding factor subunit beta …. Cerulean-Runt/Venus-CBFb-SMMHC FRET ratio 530/480, 1 h. inhibition, % at 20 µM. 220,000 tested, 0.74% active;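 active = mean inhibition across duplicate retests at 20 µM reaching about 50%, limit read from the data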;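 also: inhibitors lower the FRET ratio by blocking Runt binding to CBFb-SMMHC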
RanGTP-Impb inh: inhibitors of RanGTP-importin-beta interaction, primary screen, biochemical, FRET, CFP-Ran, YFP-importin-beta, homogeneous | 300,000 tested, 1.1% active | cell-free CFP-Ran/YFP-importin-beta FRET ratio | inhibition, % (no concentration beside the values);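 active = more than half of the replicate wells show a fall in the fluorescence ratio signal beyond about 16%, limit read from the data, passing the limit was not always enough; inconclusive = exactly half of the replicate wells pass the set limit; inactive = fewer than half of replicates pass the limit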
Tb hexokinase: Trypanosoma brucei hexokinase 1 inhibitors, primary screen, biochemical, G6PDH-coupled NADH absorbance, MLSCN library; hexokinase 1 [Trypanosoma brucei]; recombinant TbHK1, G6PDH-coupled NADH A340; inhibition, % at 10 µM; 220,000 tested, 0.11% active;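 active = inhibition of 50% or more in the single-dose primary screen; inactive = inhibition below 50%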
14-3-3 Bad inh: inhibitors of 14-3-3 zeta/Bad binding, primary screen, biochemical, TR-FRET, bovine 14-3-3 zeta | 14-3-3 protein zeta/delta (Bos taurus), P63103 | TR-FRET 14-3-3zeta/Dy647-pBad peptide displacement, 1 h | inhibition, % at 21.7 µM | 220,000 tested, 0.71% active;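 active = inhibition above about 70%, limit read from the data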
Target sequence (P63103 whole entry, looked up): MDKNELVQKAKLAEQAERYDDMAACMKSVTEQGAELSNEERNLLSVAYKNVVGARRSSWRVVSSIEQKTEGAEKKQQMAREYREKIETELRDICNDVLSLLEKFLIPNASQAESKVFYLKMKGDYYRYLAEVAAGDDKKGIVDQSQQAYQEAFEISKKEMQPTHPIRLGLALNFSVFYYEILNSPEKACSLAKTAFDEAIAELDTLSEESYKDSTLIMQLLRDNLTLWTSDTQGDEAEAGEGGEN
Each line names hits and unclear results; the compound was inactive in the other large screens; [ ] = remark or other dose. Compounds with a hit are over-represented: about 2.2% of the library has one in this group of screens.

CCN(CC)c1ccc2cc(C(=O)NNC(=O)c3ccc(S(=O)(=O)N4CCCCC4)cc3)c(=O)oc2c1	Runt-CBFb FRET 66, Runt-SMMHC FRET 63, RanGTP-Impb inh 119
CCC(Sc1nc2c(c(=O)n1CC)SC(C)C2)C(=O)OC (stereo not given)	none
CC(C)=NNC(=O)c1c(O)c2ccccc2[nH]c1=O	none
COc1ccc(-c2cc(=O)oc3cc(OCC(C)=O)ccc23)cc1	none
CC(C)(C)c1ccccc1NC(=S)NC1CCCCC1	RanGTP-Impb inh 83
CCOc1ccccc1NC(=O)CSc1nncc2ccccc12	none (no result: Runt-CBFb FRET, Hck-Nef inh, Runt-SMMHC FRET, Tb hexokinase, 14-3-3 Bad inh)
Cc1ccc([N+](=O)[O-])cc1-c1ccc(/C=C(\C#N)c2[nH]nc(N)c2C#N)o1	14-3-3 Bad inh 72[fluorescence artefact?] (no result: RanGTP-Impb inh)
Cc1nc2sc(C(=O)c3ccccc3)c(N)c2c(C)c1C	Runt-CBFb FRET 53.9
O=C(Nc1cccc(F)c1)/C(=C\c1ccco1)NC(=O)c1ccco1	none (no result: Runt-CBFb FRET, Hck-Nef inh, Runt-SMMHC FRET, Tb hexokinase, 14-3-3 Bad inh)
CC(=O)OCC1=C(C(=O)O)N2C(=O)[C@@H](NC(=O)Cc3cccs3)[C@H]2SC1	none
CCN1CCN(c2nc3ccccc3nc2C(C#N)C(=O)OCc2ccccc2)CC1 (stereo not given)	RanGTP-Impb inh 20
Cn1c(-c2ccc(F)cc2)cnc1NCc1ccccc1	none
Cc1ccc(-c2ccc(/C=N/NC(=S)Nc3ccccc3)o2)cc1[N+](=O)[O-]	none
O=C(CN1CCN(Cc2cccc(Cl)c2)C1=O)NCc1cccs1	none
Cc1ccc(S(=O)(=O)c2cc3ccccc3oc2=O)cc1	RanGTP-Impb inh inconclusive
Cc1[nH]c2ccccc2c1/C=C/C(=O)c1ccccc1	RanGTP-Impb inh 40.7
Cc1ccc2nc3c(cc(C(=O)NCC4CCCO4)n3C)c(=O)n2c1 (stereo not given)	Runt-SMMHC FRET 89 (no result: RanGTP-Impb inh)
CCCc1cc(NCCCCO)n2c(nc3ccccc32)c1C#N	Hck-Nef inh 97, Runt-SMMHC FRET 54, RanGTP-Impb inh 43
N#C/C(=C\c1ccc(OCCN2CCOCC2)cc1)C(=O)Nc1ccccc1	none (no result: Runt-CBFb FRET, Hck-Nef inh, Runt-SMMHC FRET, Tb hexokinase, 14-3-3 Bad inh)
O=C(CN1CCN(C(=O)c2cccc(F)c2)CC1)NC1CCCCC1	14-3-3 Bad inh 74.5
COc1ccc(N(CC(=O)NCc2ccco2)C(=O)CCC(=O)Nc2ccccn2)cc1	none (no result: Runt-CBFb FRET, Hck-Nef inh, Runt-SMMHC FRET, Tb hexokinase, 14-3-3 Bad inh)
Cc1ccc(S(=O)(=O)NCCCN2CCOCC2)cc1C	none
Cc1ccccc1OC(C)C(=O)Nc1cccnc1 (stereo not given)	none (no result: Runt-CBFb FRET, Hck-Nef inh, Runt-SMMHC FRET, Tb hexokinase, 14-3-3 Bad inh)
Cc1ccc(NC(=S)NCc2ccco2)c(C)c1	none
O=C(N/N=C/c1cn(-c2ccccc2)nc1-c1cccs1)c1ccccc1F	none
COc1ccc(C2c3ccc(O)cc3Oc3ncn4nc(-c5ccccn5)nc4c32)cc1OC (stereo not given)	none
CCOc1cc(C2C3=C(CCCC3=O)Nc3ccc4ncccc4c32)ccc1O (stereo not given)	RanGTP-Impb inh 22
CN(CCOc1ccccc1)CC(=O)Nc1cccc(Br)c1	14-3-3 Bad inh 74
Cc1cc(NC(=O)CSc2nc3ccccc3c(=O)n2Cc2ccc(F)cc2)no1	14-3-3 Bad inh 73.7
COC(=O)C1=CN(C2CC2)C=C(C(=O)OC)C1c1ccc(C(=O)OC)cc1	Runt-CBFb FRET 107, Runt-SMMHC FRET 60, RanGTP-Impb inh 52
CCCCNc1nc2sc3c(c2c(=O)n1-c1cccc(Cl)c1)CCN(C)C3	Runt-SMMHC FRET 126, RanGTP-Impb inh 30
N=c1c(C(=O)NCC2CCCO2)cc2c(=O)n3ccccc3nc2n1Cc1ccc(F)cc1 (stereo not given)	RanGTP-Impb inh 179 (no result: Runt-CBFb FRET, Hck-Nef inh, Runt-SMMHC FRET, Tb hexokinase, 14-3-3 Bad inh)
NNC(=O)Cn1c(-c2nonc2N)nc2ccccc21	none
Cc1ccc(-n2c(=O)cc(N3CCc4ccccc4C3)[nH]c2=O)cc1	RanGTP-Impb inh 40.1
COc1cccc(/C(O)=C/c2nc3ccc(C(=O)NCCc4cccc(C)c4)cc3[nH]c2=O)c1	RanGTP-Impb inh 43
N#CC1(C#N)C(c2ccccc2)OC23CCCCC2C1(C#N)C(=N)O3 (stereo not given)	RanGTP-Impb inh 42
CC(NC(=S)Nc1ccc(Cl)cc1)C(c1ccccc1)N1CCOCC1 (stereo not given)	14-3-3 Bad inh 71
Cc1ccc(OP(=O)(Nc2c(C)n(C)n(-c3ccccc3)c2=O)Oc2ccc(C)cc2)cc1	none
COc1cc(C2C3=C(CCCC3=O)Nc3ccc4ncccc4c32)ccc1O (stereo not given)	none
O=C(CC(C(=O)N1CCc2ccccc21)n1ccnc1)NCc1cccnc1 (stereo not given)	none
CCCCc1c(C)c(C#N)c2nc3ccccc3n2c1Cl	none
CCN(CC)c1ccc2ccc(=O)oc2c1	Hck-Nef inh 114, Runt-SMMHC FRET 92, RanGTP-Impb inh 95
COC(=O)C1CCN(c2cc(=O)n(C3CCCCC3)c(=O)[nH]2)CC1	RanGTP-Impb inh 63
COCCN(CCOC)c1cc(C)c(C#N)c2nc3ccccc3n12	Runt-CBFb FRET 53, Runt-SMMHC FRET 63, RanGTP-Impb inh 57
COc1ccc(C2C3=C(CC(C)(C)CC3=O)Nc3n[nH]c(C)c32)cc1 (stereo not given)	none
CCOC(=O)c1ccc(N2C(=O)c3n[nH]c(C)c3C2c2cccnc2)cc1 (stereo not given)	none
CC(C)Sc1nnc([C@H](Cc2c[nH]c3ccccc23)NC(=O)OC(C)(C)C)o1	none (no result: 14-3-3 Bad inh)
CCOC(=O)C1CCCN(S(=O)(=O)c2c(C(=O)N3CCCCC3)c(C)n(C)c2C)C1 (stereo not given)	none (no result: Runt-CBFb FRET, Hck-Nef inh, Runt-SMMHC FRET, Tb hexokinase, 14-3-3 Bad inh)
CCOc1ccccc1NC(=O)c1cc(-c2ccncc2)nc2c(Cl)cccc12	14-3-3 Bad inh 73
Cc1cc(NCCCN2CCOCC2)n2c(nc3ccccc32)c1C#N	Hck-Nef inh 75, RanGTP-Impb inh 30
COc1ccc(CCNC(=O)COc2nncc3ccccc23)cc1	RanGTP-Impb inh inconclusive
CCOC(=O)CNC(=O)c1ccc(SCC)cc1	none
C/C(=N\NC(=O)c1ccc([N+](=O)[O-])cc1)c1c(O)cc(C)oc1=O	none
CC(CN1CCN(C)CC1)OC(=O)c1ccccc1Cl (stereo not given)	14-3-3 Bad inh 85
O=c1c2ccccc2nc(/C=C/c2cccnc2)n1Cc1ccccc1	RanGTP-Impb inh inconclusive, 14-3-3 Bad inh 94.3
O=C(Nc1nc2ccccc2s1)c1cc2c(s1)-c1ccccc1OC2	Runt-SMMHC FRET 58.6, RanGTP-Impb inh 36.8
CCCc1cc(NCCCN2CCOCC2)n2c(nc3ccccc32)c1C#N	Hck-Nef inh 101
